# How the values were obtained:
# [1] = target: T1, Alpha-2A adrenergic receptor (Homo sapiens) (UniProt P08913); assay: Inhibition of [3H][…] binding to human recombinant adrenergic alpha2A receptor expressed in insect Sf9 cells at 10 uM after 60 mins
# T1 sequence (whole entry): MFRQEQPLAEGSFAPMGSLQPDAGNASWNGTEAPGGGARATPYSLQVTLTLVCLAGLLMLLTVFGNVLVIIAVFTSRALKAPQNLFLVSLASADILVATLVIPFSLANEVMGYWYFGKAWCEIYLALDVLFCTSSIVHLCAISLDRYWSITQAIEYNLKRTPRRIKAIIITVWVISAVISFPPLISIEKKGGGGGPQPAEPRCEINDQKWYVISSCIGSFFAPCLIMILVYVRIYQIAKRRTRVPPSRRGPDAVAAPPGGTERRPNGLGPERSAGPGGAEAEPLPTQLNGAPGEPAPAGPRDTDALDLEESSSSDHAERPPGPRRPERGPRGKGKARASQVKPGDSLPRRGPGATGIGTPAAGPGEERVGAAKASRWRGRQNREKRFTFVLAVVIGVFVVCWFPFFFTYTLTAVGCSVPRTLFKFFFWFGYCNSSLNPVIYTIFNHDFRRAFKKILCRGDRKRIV
# Summary of the method: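 Sf9 membranes expressing human recombinant α2A, with 1 nM [3H]-MK-912. Nonspecific binding defined by 10 μM WB-4101. Buffer 50 mM Tris-HCl pH 7.4, 12.5 mM MgCl2, 2 mM EDTA. Incubated 60 min at 25 °C, then filtered and counted by scintillation. Duplicate; 1% DMSO final.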
# [2] = system: Mus musculus; assay: Antinociceptive activity against radiant heat-induced nociception in po dosed CD1 mouse assessed as increase in tail withdrawal latency measured after 15 to 120 mins postdose by tail flick test in presence of 2 mg/kg, ip nicotinic receptor antagonist mecamylamine hydrochloride administered 30 mins before compound infusion; assay type: functional
# Summary of the method: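 Antagonist given ip 30 min before oral dosing (naloxone 1, mecamylamine 2, yohimbine 2, CGP 35348 50 mg/kg). Tail flick with radiant heat at the tail tip, cut-off 15 s; latencies at 15–120 min converted to %MPE. Peak-time quantal response (≥50% MPE); ED50 from at least four groups of six male CD-1 mice.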
# [3] = system: Mus musculus; assay: Antinociceptive activity against radiant heat-induced nociception in po dosed CD1 mouse assessed as increase in tail withdrawal latency measured after 15 to 120 mins postdose by tail flick test; assay type: functional
# Summary of the method: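 Male CD-1 mice, 25–30 g; oral dosing. Radiant heat focused 3–4 cm from tail tip of hand-restrained mice; tail withdrawal latency recorded, cutoff 15 s at 15 V. Baseline = mean of three readings 15 min apart; latency at 15–120 min.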
# [4] = system: Mus musculus; assay: (§1) Antinociceptive activity against thermal nociception in po dosed CD1 mouse assessed as increase in latency period to elicit jumping or hind paw licking measured after 15 to 90 mins postdose by hot plate method in presence of 2 mg/kg, ip nicotinic receptor antagonist mecamylamine hydrochloride administered 30 mins before compound infusion; assay type: functional
# Summary of the method: (§2)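 Antagonist given ip 30 min before oral dosing (naloxone 1, mecamylamine 2, yohimbine 2, CGP 35348 50 mg/kg). Hot plate at 48.5 ± 0.1 °C inside a cylinder, cut-off 60 s; latencies at 15–90 min as %MPE. Peak-time quantal response (≥50% MPE); ED50 from at least four groups of six male CD-1 mice.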
# [5] = system: Mus musculus; assay: Antinociceptive activity against radiant heat-induced nociception in CD1 mouse assessed as tail withdrawal latency at 1 mg/kg, po measured after 15 to 120 mins postdose by tail flick test in presence of 0.1 to 1 mg/kg, ip alpha-1-adrenergic receptor antagonist prazosin administered 15 mins before compound infusion; assay type: functional
# Summary of the method: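 Male CD-1 mice given prazosin ip (0.1 or 1 mg/kg) 15 min before oral dosing at 1 mg/kg. Tail flick: radiant heat 3–4 cm from the tail tip, cut-off 15 s. Hot plate: 48.5 °C, cut-off 60 s. Baseline is the mean of three readings 15 min apart. Latency followed over time and expressed as %MPE.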
# [6] = target: T2, Alpha-1A adrenergic receptor (Rattus norvegicus) (UniProt P43140); assay: Inhibition of [3H]prazosin binding to adrenergic alpha1A receptor in Wistar rat submaxillary gland at 10 uM after 60 mins
# T2 sequence (whole entry): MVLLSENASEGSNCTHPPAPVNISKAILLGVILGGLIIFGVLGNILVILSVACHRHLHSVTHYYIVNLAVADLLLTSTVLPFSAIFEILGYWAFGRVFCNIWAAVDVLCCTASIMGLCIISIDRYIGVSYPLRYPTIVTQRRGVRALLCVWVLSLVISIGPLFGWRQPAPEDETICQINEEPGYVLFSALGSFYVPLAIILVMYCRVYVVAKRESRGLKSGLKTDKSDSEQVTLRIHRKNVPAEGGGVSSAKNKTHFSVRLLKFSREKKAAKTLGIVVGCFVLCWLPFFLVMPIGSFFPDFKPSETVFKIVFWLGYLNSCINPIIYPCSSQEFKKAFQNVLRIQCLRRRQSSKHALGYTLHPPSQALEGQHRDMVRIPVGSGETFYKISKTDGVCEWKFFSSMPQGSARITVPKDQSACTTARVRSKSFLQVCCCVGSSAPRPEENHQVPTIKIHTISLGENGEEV
# Summary of the method: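 Wistar rat submaxillary gland membranes with 0.25 nM [3H]-prazosin. Nonspecific binding defined by 10 μM phentolamine. Buffer 50 mM Tris-HCl pH 7.4, 0.5 mM EDTA. Incubated 60 min at 25 °C, then filtered and counted. Duplicate; 1% DMSO final.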
# [7] = system: Mus musculus; assay: Antinociceptive activity against radiant heat-induced nociception in icv dosed CD1 mouse assessed as increase in tail withdrawal latency measured after 15 to 120 mins postdose by tail flick test; assay type: functional
# Summary of the method: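 Male CD-1 mice anesthetized with ketamine-xylazine (80 + 10 mg/kg ip). Dosed into the right lateral ventricle (+2 mm ML, −0.3 mm AP to bregma, 2 mm depth). Tail flick with radiant heat, cut-off 15 s. Latency read at 15–120 min as %MPE.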
# [8] = system: Mus musculus; assay: as §1, with “1” for “2”, “opioid” for “nicotinic”, “naloxone” for “mecamylamine”; assay type: functional; summary of the method: as §2
# [9] = target: T3, Alpha-1B adrenergic receptor (Rattus norvegicus) (UniProt P15823); conditions: Wistar, Liver, Membrane, 10 uM
# T3 sequence (whole entry): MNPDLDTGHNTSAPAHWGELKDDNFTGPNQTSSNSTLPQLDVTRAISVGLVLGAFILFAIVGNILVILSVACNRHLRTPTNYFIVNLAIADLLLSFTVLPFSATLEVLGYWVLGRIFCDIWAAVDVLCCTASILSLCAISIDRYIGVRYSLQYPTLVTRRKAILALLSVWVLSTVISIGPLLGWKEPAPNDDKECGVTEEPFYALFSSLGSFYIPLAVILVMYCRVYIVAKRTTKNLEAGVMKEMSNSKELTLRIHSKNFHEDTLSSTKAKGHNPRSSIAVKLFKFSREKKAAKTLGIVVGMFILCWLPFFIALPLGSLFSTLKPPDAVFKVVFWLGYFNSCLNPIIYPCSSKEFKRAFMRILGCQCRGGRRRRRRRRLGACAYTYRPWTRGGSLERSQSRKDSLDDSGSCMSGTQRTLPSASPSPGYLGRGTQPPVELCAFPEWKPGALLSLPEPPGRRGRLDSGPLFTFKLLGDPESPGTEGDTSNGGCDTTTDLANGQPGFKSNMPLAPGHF
smiles,measurement,setting,value
C=Cc1c(C)nn(CCCN2CCN(c3ccc(C)cc3)CC2)c(=O)c1N,Emax,[1],100%
same,ED50,[2],2.3 mg/kg
same,ED50,[3],0.8 mg/kg
same,ED50,[4],0.7 mg/kg
same,Activity,[5],120 min
same,Emax,[6],101%
same,ED50,[7],3.5 µg
same,ED50,[8],1.1 mg/kg
same,Emax,[9],99%

# — ChEMBL document CHEMBL1154181 (J Med Chem, 2009)
